Source: ChEMBL document CHEMBL1156894, “Potent oxadiazole CGRP receptor antagonists for the potential treatment of migraine” (Bioorg Med Chem Lett, 2010)
Converted amounts (≈) assume the structure as drawn.

Key:
[1] = biological target: T1, Calcitonin gene-related peptide type 1 receptor (Homo sapiens, UniProt O60894+Q16602); test: Antagonist activity at human recombinant CGRP receptor expressed in HEK293 cells assessed as inhibition of CGRP-stimulated increase of intracellular cAMP level in absence of human serum albumin; assay type: functional, cell-based
Method in brief: (§1)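 HEK 293 cells expressing human recombinant CGRP receptor; antagonism of CGRP-stimulated rise in intracellular cAMP measured, run with or without HSA; functional pKi (fpKi) derived. Values are means of two experiments unless otherwise footnoted.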

[2] = Permeability across artificial membrane; assay type: ADME; details: PAMPA; read-out: permeability
Method in brief: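 In vitro artificial membrane permeability assay (PAMPA).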

[3] = biological target: T1, Calcitonin gene-related peptide type 1 receptor; test: Antagonist activity at human recombinant CGRP receptor expressed in HEK293 cells assessed as inhibition of CGRP-stimulated increase of intracellular cAMP level in presence of human serum albumin; assay type: functional, cell-based; method in brief: as §1
[4] = Aqueous solubility in fasted-state simulated intestinal fluid after 1 hr; assay type: physicochemical
Method in brief: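 Compound amount dissolved in fasted-state simulated intestinal fluid, read at the 1 h time point.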

[5] = Blood clearance in rat; assay type: ADME, organism-based
Rattus norvegicus [6] = test: Dose normalized AUC in rat at 10 mg/kg, po in 5% N-Methyl-2-pyrrolidone, 80% Poly(ethylene glycol400 diluted to volume with 20% vitamin E TPGS in water; assay type: ADME, organism-based; set-up: dose 10 mg/kg, route oral; details: in vivo
Method in brief: (§2)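 Rats given 10 mg/kg orally, formulated at 2 mg/mL in 5% NMP, 80% PEG400 made up to volume with 20% Vitamin E TPGS in water. Blood concentration-time profile followed over about 5 h per rat, giving Cmax, Tmax and dose-normalised AUC.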

Rattus norvegicus [7] = test: Liver blood flow in rat at 1 mg/kg, iv; assay type: ADME, organism-based; set-up: dose 1 mg/kg, route intravenous; details: in vivo
[8] = Bioavailability in rat at 10 mg/kg, po in 5% N-Methyl-2-pyrrolidone, 80% Poly(ethylene glycol400 diluted to volume with 20% vitamin E TPGS in water; assay type: ADME, organism-based; details: in vivo
[9] = Tmax in rat at 10 mg/kg, po in 5% N-Methyl-2-pyrrolidone, 80% Poly(ethylene glycol400 diluted to volume with 20% vitamin E TPGS in water; assay type: ADME, organism-based; set-up: dose 10 mg/kg, route oral; details: in vivo; method in brief: as §2
[10] = Half life in rat at 1 mg/kg, iv; assay type: ADME, organism-based; set-up: dose 1 mg/kg, route intravenous; details: in vivo
Method in brief: (§3)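 Intravenous dose of 1 mg/kg in rat; clearance and half-life derived from the blood profile.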

[11] = Cmax in rat at 10 mg/kg, po in 5% N-Methyl-2-pyrrolidone, 80% Poly(ethylene glycol400 diluted to volume with 20% vitamin E TPGS in water; assay type: ADME, organism-based; set-up: dose 10 mg/kg, route oral; details: in vivo; method in brief: as §2
[12] = Clearance in rat at 1 mg/kg, iv; assay type: ADME, organism-based; set-up: dose 1 mg/kg, route intravenous; details: in vivo; method in brief: as §3
[13] = Cmax in rat at 10 mg/kg, po in 1% methylcellulose; assay type: ADME, organism-based; set-up: dose 10 mg/kg, route oral; details: in vivo
Method in brief: (§4)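 Oral dosing to rats at 10 mg/kg as a 2 mg/mL suspension in 1% (w/v) aqueous methylcellulose. Blood concentrations followed over about 6 h, giving Cmax, Tmax and dose-normalised AUC.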

[14] = Tmax in rat at 10 mg/kg, po in 1% methylcellulose; assay type: ADME, organism-based; set-up: dose 10 mg/kg, route oral; details: in vivo; method in brief: as §4
[15] = Bioavailability in rat at 10 mg/kg, po in 1% methylcellulose; assay type: ADME, organism-based; details: in vivo
Rattus norvegicus [16] = test: Dose normalized in rat at 10 mg/kg, po in 1% methylcellulose; assay type: ADME, organism-based; set-up: dose 10 mg/kg, route oral; details: in vivo; method in brief: as §4

T1 sequence (Q16602 whole entry, one chain of several): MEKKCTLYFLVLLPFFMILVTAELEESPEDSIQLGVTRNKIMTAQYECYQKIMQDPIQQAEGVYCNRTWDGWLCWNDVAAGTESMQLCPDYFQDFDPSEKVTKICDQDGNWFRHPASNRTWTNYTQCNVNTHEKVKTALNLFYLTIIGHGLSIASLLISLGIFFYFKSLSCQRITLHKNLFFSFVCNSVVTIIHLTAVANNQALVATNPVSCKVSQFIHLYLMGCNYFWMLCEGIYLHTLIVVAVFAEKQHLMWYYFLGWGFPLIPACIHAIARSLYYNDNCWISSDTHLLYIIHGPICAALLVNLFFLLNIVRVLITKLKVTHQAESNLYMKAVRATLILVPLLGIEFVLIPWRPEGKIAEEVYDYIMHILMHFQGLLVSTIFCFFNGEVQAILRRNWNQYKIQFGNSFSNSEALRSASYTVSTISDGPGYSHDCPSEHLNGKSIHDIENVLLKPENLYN

Row | SMILES | Ki [1] [nM] | Papp [2] [×10⁻⁶ cm/s] | Ki [3] [nM] | solubility at 1 h [4] [µg/mL] | also measured
1 | O=C(Cc1nnc(-c2cc(-c3ccccc3)cc(N3CCOCC3)c2)o1)N1CCC(n2c(=O)[nH]c3ncccc32)CC1 | 200 | – | – | – | –
2 | O=C(Cc1nnc(-c2cc(Cl)ccc2Cl)o1)N1CCC(n2c(=O)[nH]c3ncccc32)CC1 | 126 | – | – | – | –
3 | O=C(Cc1nnc(-c2c(Cl)cccc2Cl)o1)N1CCC(n2c(=O)[nH]c3ncccc32)CC1 | 794 | – | – | – | –
4 | O=C(Cc1nnc(-c2cccc(Cl)c2)o1)N1CCC(n2c(=O)[nH]c3ncccc32)CC1 | 316 | – | – | – | –
5 | O=C(Cc1nnc(-c2ccc(Cl)cc2)o1)N1CCC(n2c(=O)[nH]c3ncccc32)CC1 | 1000 | – | – | – | –
6 | COc1cc(OC)cc(-c2nnc(CC(=O)N3CCC(n4c(=O)[nH]c5ncccc54)CC3)o2)c1 | 50.1 | – | – | – | –
7 | O=C(Cc1nnc(-c2cc(F)cc(Cl)c2)o1)N1CCC(n2c(=O)[nH]c3ncccc32)CC1 | 25.1 | – | – | – | –
8 | O=C(Cc1nnc(-c2cc(C(F)(F)F)cc(C(F)(F)F)c2)o1)N1CCC(n2c(=O)[nH]c3ncccc32)CC1 | 25.1 | – | – | – | –
9 | O=C(Cc1nnc(-c2ccccc2Cl)o1)N1CCC(n2c(=O)[nH]c3ncccc32)CC1 | 501 | – | – | – | –
10 | COc1ccc(-c2ccccc2)cc1CC(=O)N1CCC(n2c(=O)[nH]c3ncccc32)CC1 | 2510 | – | – | – | –
11 | Cc1cc(C)cc(-c2nnc(CC(=O)N3CCC(n4c(=O)[nH]c5ncccc54)CC3)o2)c1 | 25.1 | – | – | – | –
12 | O=C(Cc1nnc(-c2ccc(Cl)c(Cl)c2)o1)N1CCC(n2c(=O)[nH]c3ncccc32)CC1 | 251 | – | – | – | –
13 | O=C(Cc1nnc(-c2cccc(Cl)c2Cl)o1)N1CCC(n2c(=O)[nH]c3ncccc32)CC1 | 158 | – | – | – | –
14 | O=C(Cc1nnc(-c2ccccc2)o1)N1CCC(n2c(=O)[nH]c3ncccc32)CC1 | 200 | – | – | – | –
15 | O=C(Cc1nnc(-c2cc(F)cc(F)c2)o1)N1CCC(n2c(=O)[nH]c3ncccc32)CC1 | 126 | – | – | – | –

These reach a lower Ki [1]. Values come first.

Row | Ki [1] [nM] | Papp [2] [×10⁻⁶ cm/s] | Ki [3] [nM] | solubility at 1 h [4] [µg/mL] | SMILES | also measured
16 | 3.98 | 20 | 79.4 | 10 (≈ 17.1 µM) | O=C(Cc1nnc(-c2cc(Cl)cc(C3CCN(CC(F)F)CC3)c2)o1)N1CCC(n2c(=O)[nH]c3ncccc32)CC1 | clearance [5]: 67 mL/min/kg
17 | 3.98 | – | – | – | O=C(Cc1nnc(-c2cc(Cl)cc(C(F)(F)F)c2)o1)N1CCC(n2c(=O)[nH]c3ncccc32)CC1 | AUC (Rattus norvegicus [6]): 6.3 kg·min/L; LBF (Rattus norvegicus [7]): 40%; bioavailability [8]: 20%; Tmax [9]: 1.5 h; half-life [10]: 0.5 h; Cmax [11]: 700 nM; clearance [12]: 33 mL/min/kg
18 | 2.51 | – | – | – | O=C(Cc1nnc(-c2cc(Cl)cc(-c3ccccc3)c2)o1)N1CCC(n2c(=O)[nH]c3ncccc32)CC1 | –
19 | 6.31 | 12 | 126 | 40 (≈ 76.3 µM) | O=C(Cc1nnc(-c2cc(Cl)cc(N3CCOCC3)c2)o1)N1CCC(n2c(=O)[nH]c3ncccc32)CC1 | clearance [5]: 70 mL/min/kg
20 | 12.6 | – | – | – | O=C(Cc1nnc(-c2cc(Cl)cc(Br)c2)o1)N1CCC(n2c(=O)[nH]c3ncccc32)CC1 | –
21 | 5.01 | < 0.3 | 25.1 | 210 (≈ 391 µM) | CN1CCN(c2cc(Cl)cc(-c3nnc(CC(=O)N4CCC(n5c(=O)[nH]c6ncccc65)CC4)o3)c2)CC1 | clearance [5]: 72 mL/min/kg
22 | 3.98 | 2.2 | 20 | 531 (≈ 991 µM) | CN1CCC(c2cc(Cl)cc(-c3nnc(CC(=O)N4CCC(n5c(=O)[nH]c6ncccc65)CC4)o3)c2)CC1 | –
23 | 1.58 | < 0.3 | 100 | 390 (≈ 732 µM) | Cc1ncc(-c2cc(Cl)cc(-c3nnc(CC(=O)N4CCC(n5c(=O)[nH]c6ncccc65)CC4)o3)c2)n1C | clearance [5]: 52 mL/min/kg
24 | 15.8 | – | – | – | O=C(Cc1nnc(-c2cc(Cl)cc(Cl)c2)o1)N1CCC(n2c(=O)[nH]c3ncccc32)CC1 | –
25 | 12.6 | 18.5 | 15.8 | 120 (≈ 217 µM) | CN(C)CCOc1cc(Cl)cc(-c2nnc(CC(=O)N3CCC(N4CCc5ccccc5NC4=O)CC3)o2)c1 | Cmax [13]: 250 nM; Tmax [14]: 3 h; bioavailability [15]: 14%; half-life [10]: 1.9 h; AUC (Rattus norvegicus [16]): 2.5 kg·min/L; clearance [5]: 50 mL/min/kg; clearance [12]: 50 mL/min/kg
26 | 7.94 | – | – | – | COc1cc(Cl)cc(-c2nnc(CC(=O)N3CCC(n4c(=O)[nH]c5ncccc54)CC3)o2)c1 | –
27 | 5.01 | 1.2 | 50.1 | 330 (≈ 627 µM) | CN(C)CCOc1cc(Cl)cc(-c2nnc(CC(=O)N3CCC(n4c(=O)[nH]c5ncccc54)CC3)o2)c1 | –
28 | 6.31 | – | – | – | Cc1cc(-c2nnc(CC(=O)N3CCC(n4c(=O)[nH]c5ncccc54)CC3)o2)cc(N2CCOCC2)c1 | –
29 | 2.51 | 22 | 126 | < 1 | Cc1ccc(-c2cc(Cl)cc(-c3nnc(CC(=O)N4CCC(n5c(=O)[nH]c6ncccc65)CC4)o3)c2)cn1 | –
30 | 3.16 | 0.5 | 15.8 | 565 (≈ 1030 µM) | CCN1CCC(c2cc(Cl)cc(-c3nnc(CC(=O)N4CCC(n5c(=O)[nH]c6ncccc65)CC4)o3)c2)CC1 | –
